# Screens deposited in PubChem by Johns Hopkins Ion Channel Center.
# MrgX1 ag – human MrgX1 receptor agonism, primary screen | Q96LB2 | MrgX1-HEK293 cells, Fluo-4 calcium fluorescence, agonist mode; stronger effect = higher value | B-score at 10 µM | hit rate 0.44% among 310,000 | AID 588627;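 active = calcium response B-score plate-corrected fluorescence ratio at least 3 library SD, with starting fluorescence B-score inside 5 SD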
# Target sequence (Q96LB2 whole entry, looked up): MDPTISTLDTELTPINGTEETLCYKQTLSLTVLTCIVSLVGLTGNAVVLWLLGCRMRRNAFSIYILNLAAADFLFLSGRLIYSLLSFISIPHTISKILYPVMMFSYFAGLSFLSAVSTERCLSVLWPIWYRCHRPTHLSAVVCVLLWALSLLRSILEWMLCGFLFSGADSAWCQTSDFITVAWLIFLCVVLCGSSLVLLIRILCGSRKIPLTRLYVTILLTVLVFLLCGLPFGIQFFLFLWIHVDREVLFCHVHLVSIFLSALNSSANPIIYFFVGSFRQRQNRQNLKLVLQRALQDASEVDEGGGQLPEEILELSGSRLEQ
#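 times = overnight plating, then 30 min 37 °C plus 30 min room-temperature dye loading | assay system = stable human MrgX1 HEK293 cell line | input = fifteen thousand cells per well | signal = kinetic calcium dye fluorescence, Fluo-4 NW | dosing = compound delivered in addition one of three | read-out = B-scored fluorescence response ratio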
# MrgX1 allo act – allosterically activates human MrgX1 receptor signaling; MrgX1-HEK293, Fluo-4 calcium flux, FDSS; stronger effect = higher value; AID 588675; hit rate 0.63% among 310,000; B-score at 10 µM;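 active = plate-corrected calcium response at least 3 library SD above typical, normal starting fluorescence, not activating the receptor alone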;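 note: compound read alongside a low EC10 to EC30 dose of BAM8-22 agonist; peak minus trough fluorescence over baseline measured at the second addition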
# RGS4 pot – RGS4 potentiation or activation; HEK293 M3R/inducible RGS4, carbachol calcium flux Fluo4; stronger effect = lower value; B-score at 10 µM; hit rate 0.92% among 310,000; AID 463111;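 active = B-score of the integrated calcium signal more than 4 SD below the library mean, with starting fluorescence not abnormally high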;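 note: negative B-score means reduced calcium response which marks RGS4 activation or potentiation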
#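 Reagent: ECmax carbachol challenge; Test system: M3R-expressing HEK293 line, RGS4 induced by doxycycline; Schedule: overnight RGS4 induction, 30 min dye load 37 °C, 20 min compound RT; Detection: calcium dye Fluo4 fluorescence; Read-out: Agonist-evoked peak-minus-minimum fluorescence over baseline, integrated ratio, B score.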
# MrgX1 antag – blocks BAM8-22 activation of human MrgX1 receptor. Q96LB2. MRGX1-HEK293 calcium flux, Fluo-4, BAM8-22 antagonism; stronger effect = lower value. B-score at 10 µM. hit rate 1.3% among 310,000. AID 588676;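 active = calcium-response B-score plate-corrected more than 3 library SD below zero, starting fluorescence within 5 deviations, no agonist response on first addition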;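 note: peak minus trough fluorescence over baseline after final BAM8-22 challenge near maximal dose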
# RGS4 inh – human RGS4 inhibition; P49798; HEK293 M3R/RGS4 inducible, Fluo-4 calcium flux; stronger effect = higher value; triggered by carbachol at its EC20; B-score at 10 µM; hit rate 0.45% among 310,000;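 active = B-score, a plate-corrected calcium signal, over three deviations above library mean, with baseline fluorescence within five deviations of library mean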;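 note: RGS4 expression induced by doxycycline in cells with stable M3 receptor; B-score is computed from the integrated fluorescence ratio over baseline after carbachol; higher B-score means a larger calcium signal and so more RGS4 inhibition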
# Target sequence (P49798 whole entry, looked up): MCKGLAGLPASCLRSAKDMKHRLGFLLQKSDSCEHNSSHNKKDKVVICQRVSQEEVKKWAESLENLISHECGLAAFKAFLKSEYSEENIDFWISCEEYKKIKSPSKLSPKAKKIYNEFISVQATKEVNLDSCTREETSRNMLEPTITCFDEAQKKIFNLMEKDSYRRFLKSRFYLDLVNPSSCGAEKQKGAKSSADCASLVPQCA
# RGS4 inh valid – validation of RGS4 inhibitors; HEK293 M3R/RGS4, carbachol calcium Fluo-4 fluorescence; carbachol added at its EC20; 0 = buffer wells, 100 = carbachol control; calcium response, % at 10 µM; shares compounds with RGS4 inh; hit rate 65% among 1,700;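 active = duplicate-averaged calcium response above the buffer-only control mean plus 5 SD of those controls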;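 note: integrated fluorescence ratio F max minus min over baseline F0; higher response in RGS4-induced cells means RGS4 inhibition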
# M3R Ca ctr – non-induced cell nonspecific activity of RGS4 inhibitors. AID 493000. activity (percent), % at 10 µM. shares compounds with RGS4 inh. hit rate 20% among 1,900. HEK293 M3R non-induced, carbachol calcium Fluo-4; submaximal (EC20) carbachol stimulus; buffer wells 0%, carbachol control wells 100%; call rule not given here;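 note: RGS4 induction absent so cells express M3R without RGS4; higher means more calcium signal and flags a non-specific hit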
# M3R basal Ca ctr – second counter-screen for RGS4 inhibitors: non-induced cells without carbachol. calcium response (agonist-mode artifact), % at 10 µM. AID 493001. HEK293 M3R/RGS4 non-induced, Fluo-4 calcium, no carbachol; normalised: buffer wells 0%, carbachol wells 100%. hit rate 22% among 1,900. shares compounds with RGS4 inh;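 active = duplicate-averaged calcium rise in uninduced cells above buffer wells' mean plus 5 SD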
# Hits are given with their value; 0 = inactive; - = no result given. An excerpt weighted towards active compounds, which were near 3.5% of everything screened.
SMILES,MrgX1 ag,MrgX1 allo act,RGS4 pot,MrgX1 antag,RGS4 inh,RGS4 inh valid,M3R Ca ctr,M3R basal Ca ctr
CCC1COCCS(=O)(=O)N1Cc1cccc(C(F)(F)F)c1 (stereo unspecified),0,0,0,0,0,-,-,-
O=C1c2ccccc2CN1CCSC(=S)N1CCOCC1,0,0,0,0,6.5,0,0,0
CCOC(=O)C1CN(S(=O)(=O)c2cccs2)c2ccc(CC(=O)OC)cc2O1 (stereo unspecified),0,0,0,0,0,-,-,-
CCC(C)NC(=O)COC(=O)c1ccc(Cl)cc1O (stereo unspecified),0,0,0,0,0,-,-,-
O=C(c1cc2ccccc2[nH]1)N(Cc1cccnc1)CC1CCCN(C2CCCCC2)C1 (stereo unspecified),0,0,0,0,0,-,-,-
Cc1ccc(C(=O)NNC(=O)c2cccc(C)c2)cc1,0,0,0,0,0,-,-,-
Cc1ccc(Nc2c(-c3ccc(C)o3)nc3cnccn23)cc1,0,0,0,0,0,0,0,0
Nc1nonc1-n1nnc(C(=O)N/N=C/c2cccs2)c1-c1ccc2c(c1)OCO2,0,0,0,0,0,-,-,-
Cc1[nH]n(-c2ncc(-c3ccccc3)s2)c(=O)c1C(c1ccc(Br)cc1)C(C#N)C#N (stereo unspecified),0,0,0,-6.8,16,50%,0,51%
Cc1nnc(SCc2cc([N+](=O)[O-])cc3c2OCOC3)[nH]c1=O,0,0,0,0,0,-,-,-
Cc1ccc(Nc2nc(N)nc(CN3CCN(c4ccccc4)CC3)n2)cc1Cl,0,0,0,0,6.6,14%,0,0
CCCN1C(=O)/C(=C/c2c(N3CCNC(=O)C3CC(=O)OCC)nc3c(C)cccn3c2=O)SC1=S (stereo unspecified),0,0,0,0,0,-,-,-
O=c1[nH]c(Cc2ccccn2)nc2scc(-c3ccccc3Cl)c12,0,0,0,0,0,-,-,-
C=CCOc1ccc2c(c1)c(=O)cc(C(=O)O)n2CC,0,0,0,0,0,-,-,-
COc1ccc(/C=C2\C(=O)ON=C2c2ccccc2)cc1OC,0,0,0,0,0,-,0,8.5%
COc1cc2c(cc1OC)C(SC)=NC(C)(C)C2,0,0,0,0,0,-,46%,0
Cc1ccc(NCC(=O)N/N=C/c2cc3ccccc3nc2Cl)cc1,0,0,0,0,8,9.5%,0,0
CO[C@H]1O[C@H](CBr)[C@@H](OC(=O)c2ccccc2)[C@H](O)[C@H]1O,0,0,0,0,0,-,-,-
COCCCNC(=S)N(CCO)Cc1cc2cc3c(cc2[nH]c1=O)OCCO3,0,0,0,0,5.2,0,0,0
O=C(NC1CCCC1)C(=O)N(Cc1cccnc1)C(C(=O)NCC1CCCO1)c1ccco1 (stereo unspecified),0,0,0,0,0,-,-,-
Cc1cc(C)n(-c2cc(C(C)(C)C)nc3c(-c4ccccc4)cnn23)n1,0,0,0,0,0,-,32%,0
Cc1cc(C=C2C(=O)c3ccccc3C2=O)c(C)n1-c1ccc(C(=O)O)cc1,0,0,0,0,0,-,-,-
O=C(NC(=S)Nc1ccccc1Cl)c1ccco1,0,0,0,0,0,-,-,-
Cc1cccc(OCC(O)CN2CC3(C)CC2CC(C)(C)C3)c1 (stereo unspecified),0,0,0,0,0,-,-,-
N#CCOC(=O)C1CCN(S(=O)(=O)c2ccc3c(c2)OCCO3)CC1,0,0,0,0,0,-,-,-
O=C(COC(=O)C1CCC1)NCc1ccc(Cl)cc1Cl,0,0,0,0,0,-,-,-
O=C1N=c2ccccc2=C1c1c(O)n(-c2cccc(F)c2)[nH]c1=O,0,0,0,0,7,21%,0,0
